Active and inactive are the calls of the source. No cut-off for these calls is given here. Non-standard residues stand in square brackets, D forms with d. Residues, ends and D or L forms follow the SMILES beside them. *: point of attachment. Pyrrolidide = C1CCN(*)C1; Cbz = O=C(OCc1ccccc1)*; Dap = NC[C@H](N)C(=O)O
Tests used:
[1] = (§1) Inhibition of Norwalk virus recombinant His6-tagged protease using EDANS-EPDFHLQGPEDLAK-Dabcyl as substrate preincubated for 45 mins followed by substrate addition measured every 1 min for 30 mins by FRET analysis
How it was run: (§2)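 Protease purified on Ni-NTA, used at 0.5 μM final. Preincubated with inhibitor (0, 0.05, 0.2, 1, 5, 20, 100, 150 μM) in 50 mM NaH2PO4 pH 8, 50 mM NaCl, 5 mM TCEP, room temperature. Substrate added to 30 μM final. Fluorescence read at ex 360/em 460 nm at 37 °C. Ki derived from initial velocities by Morrison tight-binding fit.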

Norwalk virus = test: as §1; how it was run: as §2
[2] = Inhibition of Houston virus recombinant His6-tagged protease using EDANS-EPDFHLQGPEDLAK-Dabcyl as substrate preincubated for 45 mins followed by substrate addition measured every 1 min for 30 mins by FRET analysis; parameters: species or system genotype 2; how it was run: as §2
[3] = Selectivity ratio of Ki for Houston virus recombinant His6-tagged protease to Ki for Norwalk virus recombinant His6-tagged protease

CNC(=O)CC[C@@H](C=O)NC(=O)[C@H](Cc1ccccc1)NC(=O)[C@H](CC(C)C)NC(=O)OCc1ccccc1 (Cbz-Leu-Phe-Glu(NHMe)-aldehyde)
Ki [1]: 5.1 µM

CN(C)C(=O)CC[C@@H](C=O)NC(=O)[C@H](Cc1ccccc1)NC(=O)[C@H](CC(N)=O)NC(=O)OCc1ccccc1 (Cbz-Asn-Phe-Glu(NMe2)-aldehyde)
Ki [1]: 1.6 µM

CCOC(=O)/C=C/[C@H](CCC(=O)N(C)C)NC(=O)[C@H](Cc1ccccc1)NC(=O)[C@H](CC(C)C)NC(=O)OCc1ccccc1
inhibition (Norwalk virus): inactive

CC(C)[C@H](NC(=O)OCc1ccccc1)C(=O)N1CCC[C@H]1C(=O)N[C@H](C=O)CCC(=O)N(C)C (Cbz-Val-Pro-Glu(NMe2)-aldehyde)
Ki [1]: 8.2 µM

CC(C)C[C@H](NC(=O)OCc1ccccc1)C(=O)N[C@@H](Cc1ccccc1)C(=O)N[C@H](C=O)CCC(=O)N1CCCC1 (Cbz-Leu-Phe-Glu(Pyrrolidide)-aldehyde)
Ki [1]: 0.075 µM

CCOC(=O)/C=C/[C@H](CCC(N)=O)NC(=O)[C@H](Cc1ccccc1)NC(=O)[C@H](CC(C)C)NC(=O)OCc1ccccc1
inhibition (Norwalk virus): inactive

CC(C)C[C@H](NC(=O)OCc1ccccc1)C(=O)N[C@@H](Cc1ccccc1)C(=O)N[C@H](C=O)CCC(=O)N(C)C (Cbz-Leu-Phe-Glu(NMe2)-aldehyde)
Ki [2]: 7.5 µM
Ratio Ki [3]: 60
Ki [1]: 0.12 µM

CCOC(=O)/C=C/[C@H](CNC(C)=O)NC(=O)[C@H](Cc1ccccc1)NC(=O)[C@H](CC(C)C)NC(=O)OCc1ccccc1
inhibition (Norwalk virus): inactive

CC(C)C[C@H](NC(=O)[C@H](Cc1c[nH]cn1)NC(=O)OCc1ccccc1)C(=O)N[C@H](C=O)CCC(=O)N(C)C (Cbz-His-Leu-Glu(NMe2)-aldehyde)
Ki [1]: 1.9 µM

CC(C)C[C@H](NC(=O)OCc1ccccc1)C(=O)N1CCC[C@H]1C(=O)N[C@H](C=O)CCC(=O)N(C)C (Cbz-Leu-Pro-Glu(NMe2)-aldehyde)
Ki [1]: 46 µM

CC(C)C[C@H](NC(=O)[C@H](CCC(N)=O)NC(=O)OCc1ccccc1)C(=O)N[C@H](C=O)CCC(=O)N(C)C (Cbz-Gln-Leu-Glu(NMe2)-aldehyde)
Ki [2]: 4.3 µM
Ratio Ki [3]: 10
Ki [1]: 0.31 µM

CC(C)C[C@H](NC(=O)[C@H](C)NC(=O)OCc1ccccc1)C(=O)N[C@H](C=O)CCC(=O)N(C)C (Cbz-Ala-Leu-Glu(NMe2)-aldehyde)
Ki [2]: 4.6 µM
Ratio Ki [3]: 10
Ki [1]: 0.59 µM

CC(=O)NC[C@@H](C=O)NC(=O)[C@H](Cc1ccccc1)NC(=O)[C@H](CC(C)C)NC(=O)OCc1ccccc1 (Cbz-Leu-Phe-[Dap](Ac)-aldehyde)
Ki [2]: 14 µM
Ratio Ki [3]: 10
Ki [1]: 1.5 µM

CC(=O)[C@H](CCC(=O)N(C)C)NC(=O)[C@H](Cc1ccccc1)NC(=O)[C@H](CC(C)C)NC(=O)OCc1ccccc1
Ki [1]: 150 µM

CC(=O)N[C@@H](CC(C)C)C(=O)N[C@@H](Cc1ccccc1)C(=O)N[C@H](C=O)CCC(=O)N(C)C (Ac-Leu-Phe-Glu(NMe2)-aldehyde)
Ki [1]: 39 µM

CC(C)C[C@H](NC(=O)OCc1ccccc1)C(=O)N[C@@H](Cc1ccccc1)C(=O)N[C@H](C=O)CCC(=O)NC1CC1
Ki [1]: 1.4 µM
